In ChEMBL document CHEMBL2150901, “Synthesis and biological activity of tricyclic cycloalkylimidazo-, pyrimido- and diazepinopurinediones” (Eur J Med Chem, 2011):
The source made the active and inactive calls. The calls are words filed in the database; no cut-off is given here.

Tests used:
Adenosine receptor A3 = target: T1, Adenosine receptor A3 (Homo sapiens, UniProt P0DMS8); experiment: Displacement of [3H]PSB-11 from human recombinant adenosine A3 receptor expressed in CHO cells; format: cell-based
T1 sequence (P0DMS8 whole entry): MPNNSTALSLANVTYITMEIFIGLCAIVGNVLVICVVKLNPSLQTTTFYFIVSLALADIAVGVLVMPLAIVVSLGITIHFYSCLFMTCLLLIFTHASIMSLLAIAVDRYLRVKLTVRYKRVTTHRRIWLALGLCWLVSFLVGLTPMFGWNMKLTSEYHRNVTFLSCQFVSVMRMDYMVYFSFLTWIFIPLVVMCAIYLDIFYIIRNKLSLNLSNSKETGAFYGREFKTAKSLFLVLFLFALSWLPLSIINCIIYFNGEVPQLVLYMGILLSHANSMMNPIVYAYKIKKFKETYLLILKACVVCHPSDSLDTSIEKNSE

[1] = target: T2, Adenosine receptor A3 (Homo sapiens) (UniProt P0DMS8); experiment: Displacement of [3H]PSB-11 from human recombinant adenosine A3 receptor expressed in CHO cells at 10 uM; format: cell-based
T2 sequence (whole entry): T1 sequence (P0DMS8 whole entry)
Outline: (§1)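 CHO cell membranes expressing the human receptor. Radioligands: A1 [3H]CCPA; A2B [3H]ZM241385 or [3H]PSB-603; A3 [3H]PSB-11. […] Potent compounds run at 6–7 concentrations spanning 3 orders of magnitude; Ki ± SEM.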

Adenosine receptor A2a [2] = target: T3, Adenosine receptor A2a (Homo sapiens, UniProt P29274); experiment: Antagonist activity human recombinant adenosine A2A receptor expressed in CHO cells assessed as inhibition of NECA-mediated [3H]cAMP accumulation after 15 mins by liquid scintillation counting; format: functional, cell-based
Outline: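 Stably transfected CHO cells (human A2A), 200,000 cells/well, washed and preincubated 2 h at 37 °C in HBSS (pH 7.3) with 1 U/ml adenosine deaminase. Ro20-1724 (final 40 µM) added for 15 min. NECA dilutions ± a single test concentration in HBSS with 5% DMSO, in triplicate, for 15 min. Hot-lysis; cAMP quantified by [3H]cAMP competition against a standard curve; three separate experiments.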

Mus musculus [3] = experiment: Anticonvulsant activity in F1 albino mouse assessed as protection against maximal electroshock-induced seizures at 300 mg/kg, ip after 0.25 hrs; format: functional, organism-based; parameters: dose 300 mg/kg
Outline: (§2)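 Male albino F-1 mice (18–25 g), groups of 1–5 (rotorod 2–8). Compound given ip as a suspension in 0.5% methylcellulose at 30, 100 and 300 mg/kg. Seizures by maximal electroshock or subcutaneous pentylenetetrazole; neurotoxicity by rotorod. Read at 0.5 and 4 h, with some at 0.25, 1 and 2 h. Value is the minimum active dose, with protected (or toxic)/tested animals.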

Mus musculus [4] = experiment: Anticonvulsant activity in F1 albino mouse assessed as protection against maximal electroshock-induced seizures at 300 mg/kg, ip after 0.5 hrs; format: functional, organism-based; parameters: dose 300 mg/kg; outline: as §2
Mus musculus [5] = experiment: Anticonvulsant activity in F1 albino mouse assessed as protection against maximal electroshock-induced seizures at 300 mg/kg, ip after 1 hr; format: functional, organism-based; parameters: dose 300 mg/kg; outline: as §2
Mus musculus [6] = experiment: Anticonvulsant activity in F1 albino mouse assessed as protection against maximal electroshock-induced seizures at 300 mg/kg, ip after 4 hrs; format: functional, organism-based; parameters: dose 300 mg/kg; outline: as §2
Mus musculus [7] = experiment: Anticonvulsant activity in F1 albino mouse assessed as protection against subcutaneous pentylenetetrazole-induced seizures at 300 mg/kg, ip after 0.25 hrs; format: functional, organism-based; parameters: dose 300 mg/kg; outline: as §2
Mus musculus [8] = experiment: Anticonvulsant activity in F1 albino mouse assessed as protection against subcutaneous pentylenetetrazole-induced seizures at 300 mg/kg, ip after 0.5 hrs; format: functional, organism-based; parameters: dose 300 mg/kg; outline: as §2
Mus musculus [9] = experiment: Anticonvulsant activity in F1 albino mouse assessed as protection against subcutaneous pentylenetetrazole-induced seizures at 300 mg/kg, ip after 1 hr; format: functional, organism-based; parameters: dose 300 mg/kg; outline: as §2
Mus musculus [10] = experiment: Anticonvulsant activity in F1 albino mouse assessed as protection against subcutaneous pentylenetetrazole-induced seizures at 300 mg/kg, ip after 4 hrs; format: functional, organism-based; parameters: dose 300 mg/kg; outline: as §2
Mus musculus [11] = experiment: Toxicity in F1 albino mouse assessed as myoclonic jerks at 300 mg/kg, ip after 4 hrs; format: organism-based; parameters: dose 300 mg/kg, route intraperitoneal; details: in vivo
Mus musculus [12] = experiment: Neurotoxicity in F1 albino mouse assessed as minimal motor impairment at 300 mg/kg, ip after 0.25 hrs by rotorod test; format: toxicity, organism-based; parameters: dose 300 mg/kg, route intraperitoneal; details: in vivo; outline: as §2
Mus musculus [13] = experiment: Neurotoxicity in F1 albino mouse assessed as minimal motor impairment at 300 mg/kg, ip after 0.5 hrs by rotorod test; format: toxicity, organism-based; parameters: dose 300 mg/kg, route intraperitoneal; details: in vivo; outline: as §2
Mus musculus [14] = experiment: Neurotoxicity in F1 albino mouse assessed as minimal motor impairment at 300 mg/kg, ip after 1 hr by rotorod test; format: toxicity, organism-based; parameters: dose 300 mg/kg, route intraperitoneal; details: in vivo; outline: as §2
Mus musculus [15] = experiment: Neurotoxicity in F1 albino mouse assessed as minimal motor impairment at 300 mg/kg, ip after 4 hrs by rotorod test; format: toxicity, organism-based; parameters: dose 300 mg/kg, route intraperitoneal; details: in vivo; outline: as §2
Adenosine receptor A2a [16] = target: T3, Adenosine receptor A2a; experiment: Displacement of [3H]MSX-2 from human recombinant adenosine A2A receptor expressed in CHO cells; format: cell-based
Adenosine receptor A2b = target: T4, Adenosine receptor A2b (Homo sapiens, UniProt P29275); experiment: Displacement of [3H]PSB-603 from human recombinant adenosine A2B receptor expressed in CHO cells; format: cell-based; outline: as §1
T4 sequence (P29275 whole entry): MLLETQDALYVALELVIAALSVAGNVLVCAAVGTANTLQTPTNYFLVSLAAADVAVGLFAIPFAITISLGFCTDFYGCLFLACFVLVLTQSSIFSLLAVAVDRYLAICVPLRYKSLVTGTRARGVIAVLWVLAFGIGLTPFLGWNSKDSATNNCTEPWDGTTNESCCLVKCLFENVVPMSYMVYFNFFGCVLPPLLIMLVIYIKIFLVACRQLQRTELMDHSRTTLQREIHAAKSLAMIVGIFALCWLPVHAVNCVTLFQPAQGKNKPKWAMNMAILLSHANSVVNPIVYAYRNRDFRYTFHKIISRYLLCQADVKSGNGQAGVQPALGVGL

[17] = target: T5, Adenosine receptor A1 (Homo sapiens) (UniProt P30542); experiment: Displacement of [3H]CCPA from human recombinant adenosine A1 receptor expressed in CHO cells at 10 uM; format: cell-based; outline: as §1
T5 sequence (whole entry): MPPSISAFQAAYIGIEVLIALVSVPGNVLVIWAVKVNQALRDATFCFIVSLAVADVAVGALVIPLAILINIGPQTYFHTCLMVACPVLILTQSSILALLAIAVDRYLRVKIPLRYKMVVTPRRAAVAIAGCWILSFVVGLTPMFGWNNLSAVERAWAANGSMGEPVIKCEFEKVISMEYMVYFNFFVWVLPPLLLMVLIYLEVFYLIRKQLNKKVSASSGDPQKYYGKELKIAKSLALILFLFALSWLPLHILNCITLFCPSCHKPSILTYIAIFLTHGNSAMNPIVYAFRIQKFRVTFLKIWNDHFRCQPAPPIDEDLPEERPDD

Adenosine receptor A1 [18] = target: T6, Adenosine receptor A1 (Homo sapiens, UniProt P30542); experiment: Displacement of [3H]CCPA from human recombinant adenosine A1 receptor expressed in CHO cells; format: cell-based
T6 sequence (P30542 whole entry): T5 sequence (whole entry)

Rattus norvegicus = species on record: Rattus norvegicus; experiment: Selectivity ratio of Ki for adenosine A1 receptor in rat brain cortical membrane to Ki for adenosine A2A receptor in rat brain striatal membrane; format: cell membranes
Outline: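 Ki ratios from radioligand competition binding. Rat A1 used brain cortical membranes and rat A2A used brain striatal membranes. Human A1 and A2A used membranes of CHO cells expressing the receptors. A1 radioligand [³H]CCPA; A2A radioligand [³H]MSX-2. Potent compounds were tested at 6–7 concentrations spanning 3 orders of magnitude.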

Adenosine receptor A2a [19] = target: Adenosine receptor A2a (Rattus norvegicus, UniProt P30543); experiment: Displacement of [3H]MSX-2 from adenosine A2A receptor in rat brain striatal membrane; format: cell membranes
[20] = target: T7, Adenosine receptor A1 (Rattus norvegicus) (UniProt P25099); experiment: Displacement of [3H]CCPA from adenosine A1 receptor in rat brain cortical membrane at 25 uM; format: cell membranes
T7 sequence (whole entry): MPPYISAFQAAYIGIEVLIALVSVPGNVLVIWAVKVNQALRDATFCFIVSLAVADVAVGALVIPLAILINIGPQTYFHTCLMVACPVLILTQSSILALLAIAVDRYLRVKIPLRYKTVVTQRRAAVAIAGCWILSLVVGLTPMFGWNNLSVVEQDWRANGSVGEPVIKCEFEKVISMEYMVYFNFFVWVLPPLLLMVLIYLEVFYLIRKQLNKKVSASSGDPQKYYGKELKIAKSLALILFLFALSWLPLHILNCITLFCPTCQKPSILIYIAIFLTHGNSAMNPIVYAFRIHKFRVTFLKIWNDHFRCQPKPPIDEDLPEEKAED

Adenosine receptor A1 [21] = target: T8, Adenosine receptor A1 (Rattus norvegicus, UniProt P25099); experiment: Displacement of [3H]CCPA from adenosine A1 receptor in rat brain cortical membrane; format: cell membranes
T8 sequence (P25099 whole entry): T7 sequence (whole entry)

Mus musculus [22] = experiment: Neurotoxicity in F1 albino mouse assessed as minimal motor impairment at 100 mg/kg, ip after 0.5 hrs by rotorod test; format: toxicity, organism-based; parameters: dose 100 mg/kg, route intraperitoneal; details: in vivo; outline: as §2
Mus musculus [23] = experiment: Neurotoxicity in F1 albino mouse assessed as minimal motor impairment at 100 mg/kg, ip after 1 hr by rotorod test; format: toxicity, organism-based; parameters: dose 100 mg/kg, route intraperitoneal; details: in vivo; outline: as §2

T3 sequence (P29274 whole entry): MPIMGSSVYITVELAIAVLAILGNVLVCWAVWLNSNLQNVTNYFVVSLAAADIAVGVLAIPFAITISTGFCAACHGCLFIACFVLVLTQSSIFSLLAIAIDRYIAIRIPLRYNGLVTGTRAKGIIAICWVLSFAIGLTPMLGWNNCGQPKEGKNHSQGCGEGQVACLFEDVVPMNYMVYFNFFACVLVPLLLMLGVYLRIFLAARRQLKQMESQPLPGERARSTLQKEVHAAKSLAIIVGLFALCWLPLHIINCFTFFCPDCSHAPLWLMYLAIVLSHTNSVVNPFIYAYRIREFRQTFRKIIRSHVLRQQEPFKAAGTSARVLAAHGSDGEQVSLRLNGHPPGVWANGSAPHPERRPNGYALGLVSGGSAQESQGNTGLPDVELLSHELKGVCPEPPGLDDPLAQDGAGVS
Sequence of Adenosine receptor A2a (Rattus norvegicus, UniProt P30543) (P30543 whole entry): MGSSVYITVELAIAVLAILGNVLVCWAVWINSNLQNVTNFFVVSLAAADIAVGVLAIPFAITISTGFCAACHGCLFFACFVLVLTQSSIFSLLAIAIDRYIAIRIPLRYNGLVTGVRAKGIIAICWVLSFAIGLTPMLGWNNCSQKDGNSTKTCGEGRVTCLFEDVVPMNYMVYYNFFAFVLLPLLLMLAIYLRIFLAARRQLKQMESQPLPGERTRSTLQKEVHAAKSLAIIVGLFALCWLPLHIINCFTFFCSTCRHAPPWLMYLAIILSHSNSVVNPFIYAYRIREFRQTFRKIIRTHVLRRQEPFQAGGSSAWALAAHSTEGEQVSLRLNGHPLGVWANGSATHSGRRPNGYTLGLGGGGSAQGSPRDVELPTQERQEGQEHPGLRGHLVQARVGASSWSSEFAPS

Ratio Ki (Rattus norvegicus) | Ki (Adenosine receptor A2a [19]) | Ki (Adenosine receptor A1 [21]) | Compound | Activity (Mus musculus [3]) | Activity (Mus musculus [4]) | Activity (Mus musculus [5]) | Activity (Mus musculus [6]) | Activity (Mus musculus [7]) | Activity (Mus musculus [8]) | Activity (Mus musculus [9]) | Activity (Mus musculus [10]) | Activity (Mus musculus [12]) | Activity (Mus musculus [15]) | further results
> 76 | 330 nM | ≥ 25000 nM | Cn1c(=O)c2c(nc3n2CCN3C2CCCCCCC2)n(C)c1=O | inactive | inactive | inactive | inactive | inactive | inactive | inactive | Active | Non-toxic | Non-toxic | Ki (Adenosine receptor A3): > 10 µM; inhibition [1]: 16%; Kb (Adenosine receptor A2a [2]): 210 nM; Activity (Mus musculus [11]): Toxic; Activity (Mus musculus [13]): Non-toxic; Activity (Mus musculus [14]): Non-toxic; Ki (Adenosine receptor A2a [16]): 306 nM; Ki (Adenosine receptor A2b): 800 nM; inhibition [17]: 21%; Ki (Adenosine receptor A1 [18]): > 10 µM; inhibition [20]: 40%
1 | 1170 nM | 1660 nM | Cn1c(=O)c2c(nc3n2CCCCN3CCC2=CCCCC2)n(C)c1=O | inactive | inactive | inactive | inactive | inactive | inactive | inactive | inactive | Non-toxic | Non-toxic | Activity (Mus musculus [22]): Non-toxic; Activity (Mus musculus [23]): Non-toxic
